Calls of active or inactive are those of the source. The rule behind the calls is not given here.
How the values were obtained:
J82 [1] = experiment: Induction of apoptosis in human J82 cells assessed as depolarization of mitochondrial membrane potential at 20 uM incubated for 2 hrs by hoechst 33342 staining based fluorescence microscopy; assay type: functional, cell-based
Procedure, shortened: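 J82 cells treated 2 h with PXA, then labelled 20 min with TMRE plus Hoechst 33342. ΔΨm read by high-content fluorescence imaging. Untreated medium and 20 µM CCCP served as controls.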

J82 [2] = experiment: Induction of apoptosis in cisplatin resistant human J82 cells assessed as depolarization of mitochondrial membrane potential at 20 uM incubated for 2 hrs by hoechst 33342 staining based fluorescence microscopy; assay type: functional, cell-based
Procedure, shortened: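 J82CisR cells exposed 2 h, then labelled with TMRE and Hoechst 33342 for 20 min. TMRE signal imaged on a high-content fluorescence imaging platform. Untreated medium control and 20 µM CCCP positive control.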

A2780 [3] = experiment: Induction of apoptosis in human A2780 cells assessed as decrease in mitochondrial membrane potential at 20 uM incubated for 24 hrs by TMRE staining based flow cytometry; assay type: functional, cell-based
Procedure, shortened: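 Cells seeded overnight; medium switched to FBS-free just before treatment to avoid TMRE ester cleavage. Exposure 1 h, 2 h or 24 h, then TMRE staining for 20 min. Cells trypsinized, centrifuged at 4 °C and read by flow cytometry. Medium as negative control, 20 µM CCCP as positive control. […]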

A2780cisR [4] = experiment: Induction of apoptosis in human A2780cisR cells assessed as decrease in mitochondrial membrane potential at 20 uM incubated for 24 hrs by TMRE staining based flow cytometry; assay type: functional, cell-based
Procedure, shortened: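 Cells seeded overnight; complete medium swapped for FBS-free medium just before treatment to avoid TMRE ester cleavage. Exposure to PXA for 1 h, 2 h or 24 h. TMRE staining 20 min, cells collected by trypsinisation, ΔΨm read by flow cytometry. Medium served as negative control, 20 µM CCCP as positive control. Mean ± SEM reported.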

A2780cisR [5] = experiment: Cell cycle arrest in human A2780cisR cells assessed as accumulation at G1 phase incubated for 24 hrs by propidium iodide staining based flow cytometry (reference value: 68.7%); assay type: functional
J82 [6] = experiment: Cell cycle arrest in cisplatin resistant human J82 cells assessed as accumulation at G1 phase incubated for 24 hrs by propidium iodide staining based flow cytometry (reference value: 78.1%); assay type: functional
A2780 [7] = experiment: Cell cycle arrest in human A2780 cells assessed as accumulation at G1 phase incubated for 24 hrs by propidium iodide staining based flow cytometry (reference value: 61.8%); assay type: functional
J82 [8] = experiment: Cell cycle arrest in human J82 cells assessed as accumulation at G1 phase incubated for 24 hrs by propidium iodide staining based flow cytometry (reference value: 69.6%); assay type: functional

With N#CC(C#N)=NNc1cccc(Cl)c1 the Activity (J82 [1]) was “Active”, the Activity (J82 [2]) was “Active” and the Activity (A2780 [3]) was “Active”. For the same compound, the Activity (A2780cisR [4]) was “Active”.

CC(=O)O[C@H]1C(=O)[C@@]2(C)[C@H]([C@H](OC(=O)c3ccccc3)[C@]3(O)C[C@H](OC(=O)[C@H](O)[C@@H](NC(=O)c4ccccc4)c4ccccc4)C(C)=C1C3(C)C)[C@]1(OC(C)=O)CO[C@@H]1C[C@@H]2O [PACLITAXEL] gave an Activity (A2780cisR [5]) of 21.3%, an Activity (J82 [6]) of 29.1% and an Activity (A2780 [7]) of 22.6%. For the same compound, the Activity (J82 [8]) was 35.1%.

— ChEMBL document CHEMBL4396943, “The tetrahydroxanthone-dimer phomoxanthone A is a strong inducer of apoptosis in cisplatin-resistant solid cancer cells” (Bioorg Med Chem, 2019)
